Active and inactive are the calls of the source. The rule behind the calls is not given here.
How the values were obtained:
Mus musculus [1] = assay: Anti-fibrotic activity in C57BL/6 mouse model of unilateral ureter obstruction-induced kidney inflammation and fibrosis assessed as reduction in macrophage infiltration into the obstructed kidney at 3 mg/kg, ip dosed daily for 7 days by F4/80 antibody staining based assay; type: functional, organism-based; details: time 7.0 day
Method in brief: (§1)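 Mice with unilateral ureter obstruction to induce kidney inflammation and fibrosis, given compound or vehicle intraperitoneally. Ligated (UUO) and contralateral kidneys taken at day 7. Fibrosis read by AZAN and Sirius Red staining, with Sirius Red imaged under bright and polarized light. Macrophages detected by F4/80 staining, quantified as positive area. Col1a1, FN1, TNFα and Ccl2 mRNA measured in whole-kidney homogenates by real-time qRT-PCR normalized to GAPDH.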

Mus musculus [2] = organism: Mus musculus; assay: Inhibition of sEH in naive mouse assessed as increase in plasma EET/DHET ratio level; type: functional
Method in brief: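 Plasma from naive mice given a single oral 3 mg/kg dose analyzed for EET/DHET ratio as a read-out of sEH inhibition.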

HepG2 = assay: Cytotoxicity in human HepG2 cells assessed as effect on cell viability up to 25 uM incubated for 48 hrs by CellTiter-Glo luminescent cell viability assay; type: cell-based; details: hepg2, 48 h
Method in brief: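 Cell viability measured by CellTiter-Glo luminescence, quantifying ATP as an indicator of viable cells.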

Mus musculus [3] = assay: Anti-fibrotic activity in C57BL/6 mouse model of unilateral ureter obstruction-induced kidney inflammation and fibrosis assessed as inhibition of tubulo-interstitial fibrosis by measuring reduced blue staining of collagen fibers in AZAN-stained sections at 3 mg/kg, ip dosed daily for 7 days by AZAN trichrome staining method; type: functional, organism-based; details: time 7.0 day; method in brief: as §1
[4] = biological target: T1, Polyunsaturated fatty acid lipoxygenase ALOX15 (Homo sapiens) (UniProt P16050); assay: Activation of 15-LOX in human PMNL pre-incubated for 15 mins before addition of AA and A23187 and measured after 10 mins by HPLC/UV assay; details: filed as activator, time 25.0 min
T1 sequence (whole entry): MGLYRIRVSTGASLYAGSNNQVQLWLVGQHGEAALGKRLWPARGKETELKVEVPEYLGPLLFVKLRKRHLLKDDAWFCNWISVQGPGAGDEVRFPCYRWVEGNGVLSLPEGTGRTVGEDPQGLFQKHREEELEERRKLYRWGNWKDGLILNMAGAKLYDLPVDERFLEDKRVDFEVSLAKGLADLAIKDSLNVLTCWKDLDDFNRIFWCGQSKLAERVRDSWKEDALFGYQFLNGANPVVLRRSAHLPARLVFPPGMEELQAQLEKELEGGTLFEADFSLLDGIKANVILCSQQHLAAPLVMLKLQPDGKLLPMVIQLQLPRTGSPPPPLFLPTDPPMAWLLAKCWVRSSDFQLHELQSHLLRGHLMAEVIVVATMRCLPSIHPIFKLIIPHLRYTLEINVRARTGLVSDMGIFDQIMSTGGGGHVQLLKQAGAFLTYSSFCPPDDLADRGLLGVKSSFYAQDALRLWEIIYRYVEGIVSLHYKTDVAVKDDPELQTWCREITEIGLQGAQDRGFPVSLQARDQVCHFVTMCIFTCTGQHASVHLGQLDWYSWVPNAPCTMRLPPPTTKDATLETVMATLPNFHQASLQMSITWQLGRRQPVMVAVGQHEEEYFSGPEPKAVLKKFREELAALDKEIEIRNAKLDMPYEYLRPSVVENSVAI

[5] = biological target: T2, Polyunsaturated fatty acid lipoxygenase ALOX12 (Homo sapiens) (UniProt P18054); assay: Activation of 12-LOX in human PMNL pre-incubated for 15 mins before addition of AA and A23187 and measured after 10 mins by HPLC/UV assay; details: filed as activator, time 25.0 min
T2 sequence (whole entry): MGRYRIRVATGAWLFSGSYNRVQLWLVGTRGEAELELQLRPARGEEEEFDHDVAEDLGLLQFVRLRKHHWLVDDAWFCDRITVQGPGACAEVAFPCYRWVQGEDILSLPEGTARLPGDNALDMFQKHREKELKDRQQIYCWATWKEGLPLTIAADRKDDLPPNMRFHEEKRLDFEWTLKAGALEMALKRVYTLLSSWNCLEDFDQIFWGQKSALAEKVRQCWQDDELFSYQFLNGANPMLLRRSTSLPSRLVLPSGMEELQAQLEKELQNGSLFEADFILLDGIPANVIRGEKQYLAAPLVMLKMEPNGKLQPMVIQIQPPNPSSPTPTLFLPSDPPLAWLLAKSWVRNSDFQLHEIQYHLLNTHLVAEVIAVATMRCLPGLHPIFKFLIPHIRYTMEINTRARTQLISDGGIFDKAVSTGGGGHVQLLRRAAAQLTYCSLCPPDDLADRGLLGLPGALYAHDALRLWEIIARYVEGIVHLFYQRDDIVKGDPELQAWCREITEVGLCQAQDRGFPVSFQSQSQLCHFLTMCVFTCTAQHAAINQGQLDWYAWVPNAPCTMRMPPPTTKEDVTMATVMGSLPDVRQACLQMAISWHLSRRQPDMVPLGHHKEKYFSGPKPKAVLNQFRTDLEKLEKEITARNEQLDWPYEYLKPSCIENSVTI

Mus musculus [6] = assay: Anti-fibrotic activity in C57BL/6 mouse model of unilateral ureter obstruction-induced kidney inflammation and fibrosis assessed as reduction in Col1a1 mRNA expression at 3 mg/kg, ip dosed daily for 7 days by real-time qPCR analysis; type: functional, organism-based; details: time 7.0 day; method in brief: as §1
[7] = Tmax in Swiss CD-1 mouse at 3 mg/kg, po administered as single dose by LC-MS analysis; type: ADME, organism-based; details: in vivo
Method in brief: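 Male Swiss CD-1 mice received a single oral dose of 3 mg/kg in 1% methylcellulose/Tween80 (99:1); nine mice treated, three vehicle controls, three mice per time point. Serum analyzed by LC-MS for concentration–time profile.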

Activity [4]: Active
Activity [5]: Active
Tmax [7]: 1 h
Compound: C[C@H](C#Cc1cccc(C(=O)NCCC(c2ccc(F)cc2)c2ccc(F)cc2)c1)N(O)C(N)=O
Activity (Mus musculus [1]): Active
Activity (Mus musculus [2]): Active
Activity (HepG2): Non-Toxic
Activity (Mus musculus [3]): Active
Activity (Mus musculus [6]): Active
